Active and inactive are the calls of the source. The calls are words filed in the database; no cut-off is given here.
Columns and labels:
Enterococcus faecium [1] = assay: (§1) Bactericidal activity against Enterococcus faecium isolate 5 with AMP-AMC-CIP-CLI-ERY-GEN-KAN-LVX-SXT-TEC-VAN resistance phenotype assessed as concentration required for >= 3 log10 CFU/ml reduction in viable bacteria in sodium phosphate buffer at pH 7.4 after 1.5 hrs by liquid microdilution assay; assay type: functional
How it was run: (§2)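 Clinical multidrug-resistant isolates grown to mid-log in tryptone soy broth and stored frozen. Exponential cells resuspended in 10 mM sodium phosphate buffer, pH 7.4, at 1 × 10^7 CFU/ml; 10 μl incubated with graded peptide concentrations in 100 μl at 37°C for 1.5 h. Plated on tryptone soy agar, CFU read after 24 h at 37°C. Peptide stocks in 20% ethanol.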

[2] = tested on: Stenotrophomonas maltophilia; assay: Bactericidal activity against Stenotrophomonas maltophilia isolate 1 with AMK-CIP-CTX-IPM-MEM-SAM-TZP resistance phenotype assessed as concentration required for >= 3 log10 CFU/ml reduction in viable bacteria in sodium phosphate buffer at pH 7.4 after 1.5 hrs by liquid microdilution assay; assay type: functional; how it was run: as §2
Acinetobacter baumannii [3] = assay: Bactericidal activity against Acinetobacter baumannii isolate 2 with AMP-CFZ-CIP-LVX-PIP-SXT resistance phenotype assessed as concentration required for >= 3 log10 CFU/ml reduction in viable bacteria in sodium phosphate buffer at pH 7.4 after 1.5 hrs by liquid microdilution assay; assay type: functional; how it was run: as §2
Staphylococcus aureus [4] = assay: Bactericidal activity against Staphylococcus aureus isolate 3 with AMC-AMP-CIP-ERY-GEN-LVX-OXA resistance phenotype assessed as concentration required for >= 3 log10 CFU/ml reduction in viable bacteria in sodium phosphate buffer at pH 7.4 after 1.5 hrs by liquid microdilution assay; assay type: functional; how it was run: as §2
[5] = tested on: Stenotrophomonas maltophilia; assay: Bactericidal activity against Stenotrophomonas maltophilia isolate 2 with AMK-CIP-CTX-IPM-MEM-SAM-TZP resistance phenotype assessed as concentration required for >= 3 log10 CFU/ml reduction in viable bacteria in sodium phosphate buffer at pH 7.4 after 1.5 hrs by liquid microdilution assay; assay type: functional; how it was run: as §2
Staphylococcus aureus [6] = assay: Antimicrobial activity against Staphylococcus aureus isolate 1 with AMC-AMP-CIP-ERY-GEN-OXA-RIF resistance phenotype at twofold the bactericidal concentration within 30 mins; assay type: functional, organism-based
How it was run: (§3)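 Time-kill in 10 mM sodium phosphate buffer, pH 7.4: 1 × 10^7 CFU/ml mid-log clinical isolate (10 μl) exposed at 37°C to peptide at the 1.5-h bactericidal concentration or twofold that, in 100 μl. Samples taken from 2 min onward, plated on tryptone soy agar, CFU counted after 24 h at 37°C. Killing taken as ≥3 log10 CFU/ml drop.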

Enterococcus faecium [7] = assay: Antimicrobial activity against Enterococcus faecium isolate 3 with AMP-CIP-CTX-ERY-GEN-LVX-SXT-TEC-VAN resistance phenotype at twofold the bactericidal concentration within 30 mins; assay type: functional, organism-based; how it was run: as §3
Pseudomonas aeruginosa [8] = assay: Bactericidal activity against Pseudomonas aeruginosa isolate 1 with AMP-CFZ-CIP-CTX-CXM-GEN-LVX-SXT-TET resistance phenotype assessed as concentration required for >= 3 log10 CFU/ml reduction in viable bacteria in 20% heat-inactivated human serum after 1.5 hrs by liquid microdilution assay; assay type: functional
How it was run: (§4)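 The buffer microdilution kill assay (1 × 10^7 CFU/ml mid-log cells, 10 μl in 100 μl, 37°C, 1.5 h, CFU on tryptone soy agar after 24 h) with serum added to 20% or 40% final. Serum was pooled from five healthy donors, clotted at room temperature, spun at 300 × g and heat-inactivated at 56°C for 30 min.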

[9] = tested on: Stenotrophomonas maltophilia; assay: Bactericidal activity against Stenotrophomonas maltophilia isolate 4 with AMK-CAZ-CIP-FEP-IPM-SAM-TZP resistance phenotype assessed as concentration required for >= 3 log10 CFU/ml reduction in viable bacteria in sodium phosphate buffer at pH 7.4 after 1.5 hrs by liquid microdilution assay; assay type: functional; how it was run: as §2
Pseudomonas aeruginosa [10] = assay: Bactericidal activity against Pseudomonas aeruginosa isolate 2 with AMP-CFZ-CIP-CTX-CXM-GEN-LVX-IPM-MEM-SXT-TET resistance phenotype assessed as concentration required for >= 3 log10 CFU/ml reduction in viable bacteria in sodium phosphate buffer at pH 7.4 after 1.5 hrs by liquid microdilution assay; assay type: functional; how it was run: as §2
Enterococcus faecium [11] = assay: as §1, with “isolate 6” for “isolate 5”, “with AMP-AMC-CLI-CRO-CTX-CIP-ERY-GEN-KAN-LVX-SXT-VAN” for “with AMP-AMC-CIP-CLI-ERY-GEN-KAN-LVX-SXT-TEC-VAN”; assay type: functional; how it was run: as §2
Enterococcus faecium [12] = assay: Antimicrobial activity against Enterococcus faecium isolate 3 with AMP-CIP-CTX-ERY-GEN-LVX-SXT-TEC-VAN resistance phenotype assessed as time to kill at twofold the bactericidal concentration; assay type: functional, organism-based; how it was run: as §3
Staphylococcus aureus [13] = assay: Antimicrobial activity against Staphylococcus aureus isolate 1 with AMC-AMP-CIP-ERY-GEN-OXA-RIF resistance phenotype at bactericidal concentration within 30 mins; assay type: functional, organism-based; how it was run: as §3
Pseudomonas aeruginosa [14] = assay: Bactericidal activity against Pseudomonas aeruginosa isolate 1 with AMP-CFZ-CIP-CTX-CXM-GEN-LVX-SXT-TET resistance phenotype assessed as concentration required for >= 3 log10 CFU/ml reduction in viable bacteria in sodium phosphate buffer at pH 7.4 after 1.5 hrs by liquid microdilution assay; assay type: functional; how it was run: as §2
[15] = tested on: Stenotrophomonas maltophilia; assay: Antimicrobial activity against Stenotrophomonas maltophilia isolate 2 with AMK-CIP-CTX-IPM-MEM-SAM-TZP resistance phenotype assessed as assessed as time to kill at twofold bactericidal concentration; assay type: functional; how it was run: as §3
Acinetobacter baumannii [16] = assay: Bactericidal activity against Acinetobacter baumannii isolate 1 with AMP-AMC-CFZ-CIP-IPM-LVX-PIP-SXT-TET resistance phenotype assessed as concentration required for >= 3 log10 CFU/ml reduction in viable bacteria in sodium phosphate buffer at pH 7.4 after 1.5 hrs by liquid microdilution assay; assay type: functional; how it was run: as §2
Enterococcus faecium [17] = assay: Bactericidal activity against Enterococcus faecium isolate 3 with AMP-CIP-CTX-ERY-GEN-LVX-SXT-TEC-VAN resistance phenotype assessed as concentration required for >= 3 log10 CFU/ml reduction in viable bacteria in 20% heat-inactivated human serum after 1.5 hrs by liquid microdilution assay; assay type: functional; how it was run: as §4
Pseudomonas aeruginosa [18] = assay: Antimicrobial activity against Pseudomonas aeruginosa isolate 1 with AMP-CFZ-CIP-CTX-CXM-GEN-LVX-SXT-TET resistance phenotype at bactericidal concentration after 30 mins by time kill assay; assay type: functional, organism-based; how it was run: as §3
Acinetobacter baumannii [19] = assay: Bactericidal activity against Acinetobacter baumannii isolate 3 with AMP-AMC-CFZ-CIP-IPM-SXT-TET-TOB resistance phenotype assessed as concentration required for >= 3 log10 CFU/ml reduction in viable bacteria in 20% heat-inactivated human serum after 1.5 hrs by liquid microdilution assay; assay type: functional; how it was run: as §4
Staphylococcus aureus [20] = assay: Bactericidal activity against Staphylococcus aureus isolate 1 with AMC-AMP-CIP-ERY-GEN-OXA-RIF resistance phenotype assessed as concentration required for >= 3 log10 CFU/ml reduction in viable bacteria in 20% heat-inactivated human serum after 1.5 hrs by liquid microdilution assay; assay type: functional; how it was run: as §4
Pseudomonas aeruginosa [21] = assay: Bactericidal activity against Pseudomonas aeruginosa isolate 1 with AMP-CFZ-CIP-CTX-CXM-GEN-LVX-SXT-TET resistance phenotype assessed as concentration required for >= 3 log10 CFU/ml reduction in viable bacteria in 40% heat-inactivated human serum after 1.5 hrs by liquid microdilution assay; assay type: functional; how it was run: as §4
Staphylococcus aureus [22] = assay: Bactericidal activity against Staphylococcus aureus isolate 2 with AMC-AMP-CIP-ERY-GEN-LVX-OXA-RIF-TET resistance phenotype assessed as concentration required for >= 3 log10 CFU/ml reduction in viable bacteria in sodium phosphate buffer at pH 7.4 after 1.5 hrs by liquid microdilution assay; assay type: functional; how it was run: as §2

H-GIFSKLAGKKLKNLLISG-NH2
Activity (Enterococcus faecium [1]): 2 µM
Activity [2]: 0.5 µM
Activity (Acinetobacter baumannii [3]): 0.5 µM
Activity (Staphylococcus aureus [4]): 8 µM
Activity [5]: 0.5 µM
Activity (Staphylococcus aureus [6]): inactive
Activity (Enterococcus faecium [7]): inactive
Activity (Pseudomonas aeruginosa [8]): 4 µM
Activity [9]: 0.5 µM
Activity (Pseudomonas aeruginosa [10]): 1 µM
Activity (Enterococcus faecium [11]): 2 µM
Activity (Enterococcus faecium [12]): inactive
Activity (Staphylococcus aureus [13]): inactive
Activity (Pseudomonas aeruginosa [14]): 1 µM
Time [15]: 2 min
Activity (Acinetobacter baumannii [16]): 0.5 µM
Activity (Enterococcus faecium [17]): 32 µM
Activity (Pseudomonas aeruginosa [18]): inactive
Activity (Acinetobacter baumannii [19]): 16 µM
Activity (Staphylococcus aureus [20]): 64 µM
Activity (Pseudomonas aeruginosa [21]): 128 µM
Activity (Staphylococcus aureus [22]): 16 µM

Source: ChEMBL document CHEMBL1151458, “Comparative analysis of the bactericidal activities of amphibian peptide analogues against multidrug-resistant nosocomial bacterial strains” (2008)
